In series [1] the target is T1, angiotensin I-converting enzyme (ACE) (Oryctolagus cuniculus, UniProt P12822).
T1 sequence (P12822 34-1310): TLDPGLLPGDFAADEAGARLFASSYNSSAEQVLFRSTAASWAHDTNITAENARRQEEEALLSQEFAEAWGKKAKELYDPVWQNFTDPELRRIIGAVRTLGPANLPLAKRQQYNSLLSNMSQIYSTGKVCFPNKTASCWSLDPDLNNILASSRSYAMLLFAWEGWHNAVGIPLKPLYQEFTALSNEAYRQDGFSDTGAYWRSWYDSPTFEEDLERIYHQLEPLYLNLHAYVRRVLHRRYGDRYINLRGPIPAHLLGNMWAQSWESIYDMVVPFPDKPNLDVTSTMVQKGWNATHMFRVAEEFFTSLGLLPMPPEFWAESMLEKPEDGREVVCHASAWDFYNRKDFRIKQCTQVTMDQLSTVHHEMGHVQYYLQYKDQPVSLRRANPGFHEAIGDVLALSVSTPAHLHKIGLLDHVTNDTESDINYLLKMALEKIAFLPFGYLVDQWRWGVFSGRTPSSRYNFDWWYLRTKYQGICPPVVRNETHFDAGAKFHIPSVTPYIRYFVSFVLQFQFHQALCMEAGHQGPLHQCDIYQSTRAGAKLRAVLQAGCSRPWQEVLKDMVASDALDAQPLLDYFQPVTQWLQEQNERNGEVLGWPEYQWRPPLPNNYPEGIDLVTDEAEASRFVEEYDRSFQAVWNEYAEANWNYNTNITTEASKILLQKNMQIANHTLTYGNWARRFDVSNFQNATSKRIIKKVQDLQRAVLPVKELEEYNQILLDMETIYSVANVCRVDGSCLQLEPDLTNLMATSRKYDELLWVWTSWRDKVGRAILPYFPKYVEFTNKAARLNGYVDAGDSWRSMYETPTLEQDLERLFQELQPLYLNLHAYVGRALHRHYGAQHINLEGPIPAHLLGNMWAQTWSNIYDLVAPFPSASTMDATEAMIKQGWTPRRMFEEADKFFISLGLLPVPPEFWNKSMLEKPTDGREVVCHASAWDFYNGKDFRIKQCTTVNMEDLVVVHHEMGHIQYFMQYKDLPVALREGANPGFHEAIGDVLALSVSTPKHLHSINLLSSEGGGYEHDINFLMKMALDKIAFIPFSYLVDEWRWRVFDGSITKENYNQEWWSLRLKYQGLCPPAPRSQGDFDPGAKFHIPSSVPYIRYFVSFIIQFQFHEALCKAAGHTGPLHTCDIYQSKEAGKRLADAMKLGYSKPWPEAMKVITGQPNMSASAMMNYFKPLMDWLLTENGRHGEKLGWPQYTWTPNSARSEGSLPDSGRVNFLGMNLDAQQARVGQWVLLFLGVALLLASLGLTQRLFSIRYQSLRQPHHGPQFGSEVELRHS
Description: ACE inhibition pattern by Lineweaver-Burk plots. The format is biochemical. The note with it: substrate HHL. Put shortly: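 ACE kept constant while test compound (in 0.1% DMSO) and HHL substrate were both varied. Enzyme and compound were pre-incubated 10 min at 37℃, then HHL in 50 mM sodium borate with 500 mM NaCl, pH 8.3, was added for 60 min at 37℃. Stopped with 1 M HCl; hippuric acid extracted into ethyl acetate, dried, redissolved in water, A228. 0.1% DMSO control. Lineweaver-Burk plots, mean ± SD of three determinations.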

The subject of series [2] is EAhy926 cells. Description: Nitric oxide. The following applies: 24 h, P < 0.05. The format is cell-based, human. Put shortly: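 EAhy926 cells at 1.5 × 10^5 cells/well were treated 24 h with a range of test compound concentrations in 0.1% DMSO, with 0.1% DMSO as control. Supernatant nitrite: supernatant mixed 1:1 with Griess reagent (0.1% N-(1-naphthyl)-ethylenediamine, 1% sulfanilamide in 5% phosphoric acid), 10 min at room temperature, A550 against a sodium nitrite standard curve. Mean ± SD of three determinations; one-way ANOVA with Duncan's test, P < 0.05.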

In series [3] the test system is EAhy926 cells. The experiment in a line: Cell viability, MTT assay. Format: cell-based, human. Summed up: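 EAhy926 cells grown in DMEM with 10% heat-inactivated calf serum, penicillin and streptomycin at 37℃, 5% CO2. Seeded at 1.0 × 10^5 cells/ml, held 16 h, then exposed 24 h to a range of test compound concentrations in 0.1% DMSO. MTT (2 mg/ml stock) added for 4 h; formazan dissolved in DMSO, A540. Viability as % of 0.1% DMSO control; mean ± SD of three determinations.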
Background: Formazan colour is commonly taken as a measure of viable cells.

The test system of series [4] is glycosidases from the viscera of the turban shell Turbo cornutus. The note with it: cited from earlier work.

These results are taken from publication PMC3085808 (Nutrition Research and Practice, 2011).

Regarding `Oc1cc(O)cc(Oc2c(O)cc(O)c3c2Oc2c(O)cc(Oc4c(O)cc(Oc5c(O)cc(O)c6c5Oc5c(O)cc(O)cc5O6)cc4O)cc2O3)c1` [Dieckol, dieckol], the ACE inhibition mode entry in series [1] was “non-competitive inhibitor”. Besides, in series [2], the “Concentrations with inducible effect on the production of NO” value is reported as “higher than 0.27 mM”. Moreover, the Cytotoxic effect result in series [3] is on record as “no cytotoxic effect”. The “Survival rate of cells” value in series [3] (24 h, all of the concentrations used) is recorded as “higher than 95%”. The Glycosidase inhibition mode entry in series [4] is listed as “non-competitive inhibitor”.
